How the values were obtained:
[1] = target: F508del-CFTR in CFBE41o− cells (Homo sapiens, UniProt P13569, DEL508-508); assay: F508del-CFTR half-life after cycloheximide block of protein synthesis; assay type: cell-based; conditions: 24 hours of treatment then cycloheximide, ARN23765 1 nM, VX-809 1 μM
[2] = system: F508del-CFTR CFBE41o− cells; assay: Western blot of F508del-CFTR maturation in CFBE41o− cells; assay type: cell-based; conditions: 24 hours
Method in brief: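 Confluent CFBE41o− cells expressing F508del-CFTR were treated with test compounds or DMSO. They were lysed in RIPA with protease inhibitors and cleared at 15,300g, 4°C, 10 min. Lysates were run on SDS-PAGE and immunoblotted with mouse monoclonal anti-CFTR. Immature core-glycosylated band B runs near 150 kDa. Bands were quantified as regions of interest and normalised to GAPDH.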

[3] = system: F508del/F508del bronchial epithelial cells; assay: Short-circuit current recordings on primary CF bronchial epithelial cells; assay type: cell-based, human
Method in brief: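 Primary bronchial epithelial cells came from lung-transplant bronchi and were differentiated on porous inserts, then kept 2–3 weeks under air-liquid culture. Correctors or DMSO were given in basolateral medium. Epithelia were mounted in a vertical diffusion chamber, bicarbonate saline (126 mM NaCl, 24 mM NaHCO3, 10 mM glucose) both sides, gassed 5% CO2:95% air, 37°C. Voltage was clamped and short-circuit current recorded. ENaC was blocked with amiloride (10 μM).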

[4] = system: F508del-CFTR CFBE41o− cells; assay: HS-YFP assay in CFBE41o− cells expressing F508del-CFTR; assay type: cell-based
[5] = target: ABC-B1 (MDR1, P-glycoprotein) (Homo sapiens, UniProt P08183); assay: ABC transporter inhibition, ABC-B1; assay type: in vitro ADME
[6] = system: bronchial epithelial cells (F508del/F508del, F508del/other mutation, non-CF); assay: TEEC/PD technique; assay type: cell-based, human; conditions: for F508del-CFTR function, ∆Ieq: 10 nM
Method in brief: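 CF and non-CF primary bronchial epithelia at air-liquid interface on 0.33-cm2 inserts were treated 24 h at 37°C, 5% CO2. Measurements used Coon's F12 with NaHCO3 replaced by 20 mM Na-Hepes (pH 7.3), after 1 h equilibration. TEER and PD were read at baseline, after apical amiloride 10 μM, forskolin 10 μM + genistein 50 μM bilateral, then apical PPQ102 30 μM, 10 min each. Ieq came from Ohm's law; ∆Ieq = change on PPQ102.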

Sequence of ABC-B1 (MDR1, P-glycoprotein) (P08183 whole entry, species assumed): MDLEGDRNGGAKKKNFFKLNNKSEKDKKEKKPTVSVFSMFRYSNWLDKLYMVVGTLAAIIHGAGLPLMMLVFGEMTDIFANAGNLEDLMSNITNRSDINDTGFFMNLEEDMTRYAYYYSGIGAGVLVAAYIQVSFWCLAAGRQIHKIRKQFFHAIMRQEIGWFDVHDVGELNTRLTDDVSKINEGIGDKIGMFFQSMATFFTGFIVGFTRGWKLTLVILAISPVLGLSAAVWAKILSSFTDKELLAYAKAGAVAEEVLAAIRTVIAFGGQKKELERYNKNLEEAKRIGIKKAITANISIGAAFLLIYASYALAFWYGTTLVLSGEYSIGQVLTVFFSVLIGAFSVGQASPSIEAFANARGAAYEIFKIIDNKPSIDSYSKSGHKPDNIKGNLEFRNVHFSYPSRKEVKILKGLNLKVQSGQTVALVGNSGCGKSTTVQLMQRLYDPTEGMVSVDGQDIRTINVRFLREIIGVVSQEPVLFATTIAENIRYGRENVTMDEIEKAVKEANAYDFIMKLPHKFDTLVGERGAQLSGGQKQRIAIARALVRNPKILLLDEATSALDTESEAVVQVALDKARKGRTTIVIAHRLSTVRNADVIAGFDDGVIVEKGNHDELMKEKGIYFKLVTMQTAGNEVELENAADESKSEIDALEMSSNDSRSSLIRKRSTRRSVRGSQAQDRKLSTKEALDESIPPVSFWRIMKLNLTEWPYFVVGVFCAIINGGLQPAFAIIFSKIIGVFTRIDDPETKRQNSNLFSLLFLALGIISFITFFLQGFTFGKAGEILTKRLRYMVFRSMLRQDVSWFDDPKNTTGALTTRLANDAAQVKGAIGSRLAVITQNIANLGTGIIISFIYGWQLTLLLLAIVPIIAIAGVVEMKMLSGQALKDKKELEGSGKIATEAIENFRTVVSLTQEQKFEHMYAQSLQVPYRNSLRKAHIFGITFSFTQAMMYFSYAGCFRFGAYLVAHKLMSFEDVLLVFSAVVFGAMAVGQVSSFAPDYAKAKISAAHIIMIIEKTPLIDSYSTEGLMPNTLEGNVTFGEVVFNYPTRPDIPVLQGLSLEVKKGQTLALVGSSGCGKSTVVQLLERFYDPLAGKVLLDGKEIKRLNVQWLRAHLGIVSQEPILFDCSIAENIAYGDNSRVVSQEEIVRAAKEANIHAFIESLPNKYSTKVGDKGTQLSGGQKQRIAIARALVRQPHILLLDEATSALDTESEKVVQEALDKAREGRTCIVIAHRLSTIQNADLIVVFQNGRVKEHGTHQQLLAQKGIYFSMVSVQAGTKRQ

## CN(C(=O)c1cccc(-n2nc(C(F)(F)F)c3c2[C@@H](Oc2ccc(C(=O)O)cc2)CCC3)c1)c1ccc2c(c1)OC(F)(F)O2 [ARN23765]
[1]
  increase of half-life of mature CFTR (band C): threefold
[2]
  F508del-CFTR maturation, band C: at low concentrations was also observed
[3]
  effective concentrations lower compared to VX-809 and VX-661: more than 5000 times
  time after removal of the compound at which correction can be observed: up to 36 hours
[3]; F508del/F508del bronchial epithelial cells
  improvement in potency (EC50) with respect to VX-809 / presently available corrector drugs: more than 5000 fold
[3]; Homo sapiens, Epithelial cell
  EC50: 0.038 nM
[3]; VX-809 1 μM or ARN23765 1 nM for 72 hours
  extent of rescue after 72 hours of treatment: comparable to that of epithelia treated with these correctors for only 24 hours
[3]; VX-809 1 μM or ARN23765 1 nM for 120 hours, compared to 72 hours
  F508del-CFTR rescue after 120 hours of treatment: still maintained
[3]; short-circuit current, CF primary bronchial epithelial cells, 24 hours
  rescue of F508del-CFTR function: decreased at 1 μM
[4]; CFBE41o− cells, VX-809 1 μM, ARN23765 10 nM, or both
  F508del-CFTR activity (QR) of the ARN23765/VX-809 combination: no additive effect
[4]; Homo sapiens, CFBE41o-, 24 h
  EC50: 0.4 nM
[5]
  inhibition at 10 µM: 13%
[6]; cells from four patients with F508del/F508del, 24 hours
  F508del-CFTR function, ∆Ieq: markedly increased F508del-CFTR function, with results comparable to those of VX-809 (1 μM)
[6]; epithelia from two patients with a single copy of F508del and a premature stop codon (R553X and G542X)
  F508del-CFTR function, ∆Ieq: notably effective
[6]; non-CF epithelia, ARN23765 10 nM, VX-809 1 μM
  wild-type CFTR function, ∆Ieq: elicited a significant increase of wild-type CFTR function
